The test system of this data set is MS2 coat protein. Put plainly: apparent Kd, MS2 coat protein; higher = weaker binding; RNA-MaP array; FMN 200 µM where present. Summed up:
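Stalled E. coli RNA polymerase produced the designs on Illumina sequencing-chip clusters. SNAP-549-labelled MS2 coat protein was added from 0.7 or 1.5 nM, doubling to 3 µM, without and then with constant ligand, in 100 mM Tris-HCl pH 7.5, 80 mM KCl, 4 mM MgCl2, BSA, DTT, yeast tRNA and Tween-20. The apparent Kd is the median of filtered per-cluster fits of green signal normalised to red-channel RNA signal and control-cluster median Fmax.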

The mark [1] stands for this setting: designed as: OFF switch for flavin mononucleotide, no ligand.
Where [2] appears, read: ligand present: flavin mononucleotide, designed as: OFF switch for flavin mononucleotide.
[3] abbreviates: designed as: ON switch for flavin mononucleotide, no ligand.
Setting [4] is: ligand present: flavin mononucleotide, designed as: ON switch for flavin mononucleotide.

“UGAUAACAUGUAGGAUAUCCAGCAUUGACCAUCGGAGAAGGACAUGAGGAUCACCCAUGUACCGAUACAAUGGGAUAACGCAAU”: the apparent Kd (usually the concentration giving half-maximal binding under the conditions of the assay) runs as follows: under setting [1], 0.0154 µM; under setting [2], 0.018 µM.

In the case of “CAAUUUAUUGCAGGAUAUACAAUACAAUGAUUAGUAGAAGGGUAUAAUACAUGAGGAUCACCCAUGUCAUGUGUCAUAAUAACC”, the “apparent Kd” value is, setting by setting: under setting [1], 0.0367 µM; under setting [2], 0.0276 µM.

On to “AUAGAGAUAGCGAUAUGAUCGAGAGAUCAUGUCGCUAAGAUUAGAAGGACAUGAGGAUCACCCAUGUAGGAUAUGGGAGUAGAA”, for which the “apparent Kd” value worked out at 0.127 µM under setting [3] and 0.0498 µM under setting [4].

Regarding “GUAGCUAUCGGAGGAUAUUCAUACUGGAAACGGACAUGAGGAUCACCCAUGUGGCGAAAGCCUUGGGAGAAGGCUGAUAGCUAC”, the “apparent Kd” value by setting is: under setting [3], 0.139 µM; under setting [4], 0.00772 µM.

On to “UUUUCCAAUCAAGGAUAUGUAUUAAAGAUUUGAAAACAUGAGGAUCACCCAUGUAUAUGGUGGGAACAGAAGGUGAAUAAGUAA”, for which the “apparent Kd” value reads like this: under setting [1], 0.221 µM; under setting [2], 0.231 µM.

As to “AUACGGGCCCAGAAGGUGCCAGCGAGAGCUGCACAUGAGGAUCACCCAUGUUGUCGGUGACGACGCAAGGAUAUGGGCCCGUAU”, the “apparent Kd” value by setting is: under setting [3], 0.0234 µM; under setting [4], 0.00663 µM.

As for “GCUGACGAUGUAGGAUAUCUCGACGAUAAGUCGAGAGAAGGACAUGAGGAUCACCCAUGUAAAAUCCCGUCAGCGAGGAAACUC”, the “apparent Kd” value was 0.0164 µM under setting [1] and 0.0231 µM under setting [2].

For “AAAAGGCUAGGAUAUACCAGUGGGUGUAAGAACUCAAAUUUACAUGAGGAUCACCCAUGUAGAAGGAGUAAAAU”, the “apparent Kd” value under setting [1] was determined as 0.0204 µM and the “apparent Kd” value under setting [2] is 0.0302 µM.

“UUGAAGUCAUCAGGAUAUAGUAUUAAAGACAUUUAUAUUUUCAAACAUGAGGAUCACCCAUGUCGCUAGAAGGGAUUAUAGAUU”: the “apparent Kd” value is, setting by setting: under setting [1], 0.0491 µM; under setting [2], 0.0449 µM.

As for “CGACCCUGAACGAAAUCAUGCAGUCAGGAUAUACAUGAGGAUCACCCAUGUGCGUACCAACUCGUGUAGAAGGGACUUUCAGGA”, the “apparent Kd” value under setting [1] was 0.0156 µM and the “apparent Kd” value under setting [2] was 0.0323 µM.

As for “GUUGCUACUGAGGAUAUUAUUCUACCCGACUGAUAAGAAGGCAGUACAUGAGGAUCACCCAUGUGGGUAGCCAG”, the “apparent Kd” value runs as follows: under setting [1], 0.0167 µM; under setting [2], 0.0225 µM.

For the sequence “GAGUGAUUAGGAUAUACAUGAGGAUCACCCAUGUGCUUCAGCUAGGAGACUAGCAUUGGUAGAAGGAAUUACUC”, the “apparent Kd” value was 0.0163 µM under setting [1] and 0.0571 µM under setting [2].

Regarding “AGUGCGUAUGUGAGGAUAUGCUGGUCCUUGGCUCGGCAGAAGGCACAUGAGGAUCACCCAUGUGGUGUCGUACU”, the “apparent Kd” value by setting is: under setting [1], 0.239 µM; under setting [2], 0.0471 µM.

Turning to “GUAAUUAUAUAGGAUAUCGAACUUAUUAUUUAACGAGAAGGAUGAACAUGAGGAUCACCCAUGUGGUAUCAUGG”, the “apparent Kd” value is, setting by setting: under setting [1], 0.156 µM; under setting [2], 0.19 µM.

For the sequence “UUAGAUUAUUGAGGAUAUGGAUCUUAUUAUUAACCAGAAGGCAAACUCAACAUGAGGAUCACCCAUGUAUAAAGGGUAUUAGUU”, the “apparent Kd” value by setting is: under setting [1], 0.0895 µM; under setting [2], 0.0834 µM.

As to “AAAAACUCAGGAUAUAUUAUGGGACAAUGAAGGAAGAUAAAACAUGAGGAUCACCCAUGUAGAAGGGAGAAAAA”, the “apparent Kd” value by setting is: under setting [1], 0.0585 µM; under setting [2], 0.0675 µM.

Turning to “UUGCCUCAGAACAUGAGGAUCACCCAUGUGCUGCGGGCAACGUAGGAUAUGAUGGUUUGAUACCAUCAGAAGGAUGAUGGUACC”, the “apparent Kd” value came out at 0.0054 µM under setting [3] and 0.00521 µM under setting [4].

As for “GUGUGCUGAGGAUAUACAGAGGAAGAUAAGAUAAGAUAAUCACAUGAGGAUCACCCAUGUAGAAGGCAGAGUGU”, the “apparent Kd” value under setting [1] was found to be 0.0237 µM and the “apparent Kd” value under setting [2] was found to be 0.0355 µM.

For “AUACCACGAGGAUAUCGUCUAUUUUACAUGAGGAUCACCCAUGUUAUCUUUGUUUUGUUUCGAGAAGGCGUGUUUU”, the “apparent Kd” value is, setting by setting: under setting [1], 0.0251 µM; under setting [2], 0.0171 µM.

In the case of “GCAUCACAUGAGGAUCACCCAUGUCUUCGGAGUGGAGGAUAUGGUCACUGUAAACAGUGGCCAGAAGGCCGGAUGC”, the “apparent Kd” value was 0.0826 µM under setting [3] and 0.0945 µM under setting [4].

Source of the values: the EternaBench riboswitch data.
